The source of these data is ChEMBL document CHEMBL5046273, “Development of a Novel, Small-Molecule Brain-Penetrant Histone Deacetylase Inhibitor That Enhances Spatial Memory Formation in Mice” (J Med Chem, 2022).

Structures are written as SMILES. Activity calls are given as the source filed them. The rule behind the calls is not given here.

Data set [1] can be described thus: AUC in Swiss Webster mouse blood at 40 mg/kg, ip by LC-MS/MS analysis. In kind it is ADME, organism-based. Further details: dose 40 mg/kg. An outline of the steps:
(§1)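 Single i.p. dose of 40 mg/kg in Swiss Webster mice; blood, brain and liver taken at several time points. Tissues homogenized in acetonitrile, centrifuged, spin-filtered, dried and reconstituted, with 4,5-diphenylimidazole as instrument standard. Quantified by LC–MS/MS on a C18 column with a formic acid/MeCN gradient. Mean ± SD (n = 4), fitted to a two-compartment PK model.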

A short description of data set [2]: Toxicity in ip dosed BALB/c mouse assessed as maximum tolerated dose measured after 2 weeks. In kind it is organism-based. The conditions noted are these: in vivo, 336 h. An outline of the steps:
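Healthy BALB/c mice, compound in 20% DMSO/saline, single i.p. dose. One mouse each at 200, 100 and 50 mg/kg, then 25, 12.5 and 6.25 mg/kg if needed, repeated until a tolerated dose was found. Last test repeated once. Mice weighed daily for 8 days; euthanized at >20% weight loss or overt toxicity. Morbidity/mortality followed over 2 weeks; triplicate experiments.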

For a further data set, the target named is Histone deacetylase 1 (Homo sapiens, UniProt Q13547). As to the kind of experiment: Inhibition of HDAC1 in human DU-145 cells assessed as increase in histone H3 acetylation after 24 hrs by immunofluorescence microscopy. The format is cell-based.
For data set [3], the target named is T1, Protein deacetylase HDAC6 (Homo sapiens, UniProt Q9UBN7).
T1 sequence (Q9UBN7 whole entry): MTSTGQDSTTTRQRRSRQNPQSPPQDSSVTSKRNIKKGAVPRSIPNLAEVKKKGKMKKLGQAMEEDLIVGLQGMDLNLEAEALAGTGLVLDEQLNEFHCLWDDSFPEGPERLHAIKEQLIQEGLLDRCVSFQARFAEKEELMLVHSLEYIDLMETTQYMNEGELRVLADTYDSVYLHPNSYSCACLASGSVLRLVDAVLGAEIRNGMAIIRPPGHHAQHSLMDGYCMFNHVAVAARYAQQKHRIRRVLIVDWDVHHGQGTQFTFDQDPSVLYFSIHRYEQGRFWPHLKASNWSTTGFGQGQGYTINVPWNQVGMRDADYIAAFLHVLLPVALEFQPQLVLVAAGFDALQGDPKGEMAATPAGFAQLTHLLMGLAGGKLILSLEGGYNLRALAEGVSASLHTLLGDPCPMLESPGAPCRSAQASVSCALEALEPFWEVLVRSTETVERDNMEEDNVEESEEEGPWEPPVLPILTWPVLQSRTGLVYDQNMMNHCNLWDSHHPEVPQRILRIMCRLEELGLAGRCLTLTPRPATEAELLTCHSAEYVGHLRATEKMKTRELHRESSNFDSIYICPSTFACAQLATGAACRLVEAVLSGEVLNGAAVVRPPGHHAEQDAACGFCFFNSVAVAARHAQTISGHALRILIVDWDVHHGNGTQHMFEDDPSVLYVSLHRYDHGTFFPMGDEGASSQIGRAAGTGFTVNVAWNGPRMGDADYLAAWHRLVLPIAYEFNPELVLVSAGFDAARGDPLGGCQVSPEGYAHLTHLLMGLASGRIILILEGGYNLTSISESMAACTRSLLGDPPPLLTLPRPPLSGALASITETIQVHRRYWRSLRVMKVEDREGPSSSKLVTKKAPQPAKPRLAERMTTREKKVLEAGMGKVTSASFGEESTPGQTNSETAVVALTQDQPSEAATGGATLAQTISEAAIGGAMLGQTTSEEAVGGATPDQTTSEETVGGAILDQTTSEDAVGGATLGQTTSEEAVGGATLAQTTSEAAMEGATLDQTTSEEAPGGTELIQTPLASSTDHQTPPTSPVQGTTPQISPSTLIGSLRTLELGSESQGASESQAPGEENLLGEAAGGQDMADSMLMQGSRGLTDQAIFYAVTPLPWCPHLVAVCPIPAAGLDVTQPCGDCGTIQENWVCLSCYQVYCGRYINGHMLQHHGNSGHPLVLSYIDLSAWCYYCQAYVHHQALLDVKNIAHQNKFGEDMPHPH
As to the kind of experiment: Inhibition of HDAC6 in human DU-145 cells assessed as increase in histone H3 acetylation after 24 hrs by immunofluorescence microscopy. In kind it is cell-based.

The nature of data set [4]: Drug uptake in BALB/c mouse liver at 40 mg/kg, ip measured upto 60 mins by mass spectroscopy analysis. In kind it is ADME, organism-based. The note with it: in vivo, 1 h. Summed up:
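BALB/c mice received 40 mg/kg i.p. Retro-orbital blood was collected under isoflurane, then liver and whole brain after CO2 euthanasia, at 10, 30 and 60 min. Acetonitrile extracts were spin-filtered with 4,5-diphenylimidazole as instrument standard and analysed by LC–MS/MS.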

The nature of data set [5]: Tmax in Swiss Webster mouse liver at 40 mg/kg, ip by LC-MS/MS analysis. In kind it is ADME, organism-based. Summed up:
as §1

Data set [6] can be described thus: Half life in Swiss Webster mouse liver at 40 mg/kg, ip by LC-MS/MS analysis. In kind it is ADME, organism-based. The note with it: in vivo. Summed up: as §1
The nature of data set [7]: AUC in Swiss Webster mouse liver at 40 mg/kg, ip by LC-MS/MS analysis. The note with it: in vivo. In kind it is ADME, organism-based. Further details: dose 40 mg/kg. Summed up:
as §1

For data set [8], the system named is Mus musculus. Briefly: Cognitive enhancing effect in C57BL/6 mouse assessed as enhanced spatial memory at 20 to 40 mg/kg, ip measured after 24 hrs. The format is functional, organism-based. The note with it: dose 20-40 mg/kg. Summed up: (§2)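 Male C57BL/6 mice trained to 30 s of total exploration of two identical objects (20 min maximum). Immediately afterwards they received one i.p. injection at 5 mL/kg in 100% DMSO (20, 30 or 40 mg/kg); vehicle DMSO, NaBu 600 mg/kg in saline. Object placement (moved object) tested at 24 h and object recognition (novel object) at 48 h. Time with that object compared to chance (15 s) by one-sample t-test.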

Data set [9] relates to Mus musculus. Briefly: Cognitive enhancing effect in C57BL/6 mouse assessed as enhanced object recognition memory consolidation at 20 to 40 mg/kg, ip measured after 48 hrs. The format is functional, organism-based. The conditions noted are these: dose 20-40 mg/kg. Summed up:
as §2

Sequence of Histone deacetylase 1 (Q13547 whole entry): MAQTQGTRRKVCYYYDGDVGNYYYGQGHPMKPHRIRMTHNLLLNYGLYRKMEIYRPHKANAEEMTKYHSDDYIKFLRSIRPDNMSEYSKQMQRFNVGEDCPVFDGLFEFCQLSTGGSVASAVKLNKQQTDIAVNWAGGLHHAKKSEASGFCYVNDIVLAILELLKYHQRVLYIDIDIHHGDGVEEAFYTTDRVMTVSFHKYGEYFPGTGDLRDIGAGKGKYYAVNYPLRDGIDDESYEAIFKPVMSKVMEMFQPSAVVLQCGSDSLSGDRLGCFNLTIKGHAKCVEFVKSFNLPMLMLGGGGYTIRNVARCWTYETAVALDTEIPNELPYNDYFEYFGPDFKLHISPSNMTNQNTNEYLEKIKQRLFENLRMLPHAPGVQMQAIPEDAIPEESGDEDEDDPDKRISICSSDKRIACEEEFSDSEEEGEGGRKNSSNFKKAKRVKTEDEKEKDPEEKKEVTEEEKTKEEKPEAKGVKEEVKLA

On to `CC(C)(C)OC(=O)CC(O)/C=C/CCSSCC/C=C/C(O)CC(=O)OC(C)(C)C` (stereo not given), for which the figures for the AUC in data set [1] and in [7] were 88.1 ng·h/mL and 31091 ng·min/g, respectively. In data set [2], the MTD (usually the highest dose tested that stayed within the study's limit of toxicity) is more than 200 mg/kg. For the same molecule, the half-maximal inhibitory concentration (IC50) (usually the concentration that gives 50% inhibition) was determined as 8.7 µM at Histone deacetylase 1 and 12 µM in data set [3]. Further, the Drug uptake result in data set [4] is reported as “Active”. Besides, the time of peak concentration (Tmax) – broadly, the time at which the peak concentration occurs – in data set [5] was 10 min. In addition, in data set [6], the t1/2 came out at 41 min. Besides, the outcome with Mus musculus [8] was Active. Moreover, in the data set on Mus musculus [9], the outcome was inactive.
